IC50, AWC and T/C data for 20 compounds are collected here from ChEMBL document CHEMBL1128514, “9-substituted acridine derivatives with long half-life and potent antitumor activity: synthesis and structure-activity relationships” (J Med Chem, 1995).

In test [1] the target is DNA topoisomerase II (Homo sapiens, UniProt P11388+Q02880). As to the kind of experiment: In vitro 50% inhibition of topoisomerase II mediated k-DNA decatenation. Type of test: protein assay.
Test [2] relates to HL-60. The experiment in a line: In vitro cytotoxicity against human leukemic HL-60 cell line. It counts as functional, cell-based. In short, it runs like this:
(§1)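 Growth inhibition over 72 h by XTT tetrazolium microculture assay with phenazine methosulfate-XTT for 6 h at 37 °C. Absorbance read at 450 and 630 nm. Six to seven concentrations per compound; IC50 from median-effect plot.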

The subject of test [3] is L1210. As to the kind of experiment: The compound was tested for the cytotoxicity against L1210 cell lines. It counts as functional, cell-based. The settings on record: Mus musculus. In short, it runs like this: as §1
The subject of test [4] is CCRF S-180. As to the kind of experiment: The compound was tested for the cytotoxicity against S180 cell lines. The settings on record: Mus musculus. It counts as functional, cell-based. In short, it runs like this:
as §1

For test [5], the system named is CEM-VLB. As to the kind of experiment: The compound was tested for the cytotoxicity against human leukemic CEM/VBL cell lines. It counts as functional, cell-based.
Test [6] relates to CCRF-CEM. As to the kind of experiment: The compound was tested for the cytotoxicity against human leukemic CCRF-CEM cell lines. It counts as functional, cell-based.
The nature of test [7]: The compound was tested for the cytotoxicity DC-3F cell lines. Type of test: functional, cell-based. The settings on record: Cricetulus griseus, DC3F.
The subject of test [8] is DC3F/AD-II. The experiment in a line: The compound was tested for the cytotoxicity against human leukemic DC-3F/ADII cell lines, activity is expressed as IC50 values. It counts as functional, cell-based. The settings on record: Cricetulus griseus.
The subject of test [9] is CEM-VM1. As to the kind of experiment: The compound was tested for the cytotoxicity against human leukemic CEM/VM-1 cell lines. It counts as functional, cell-based.
In test [10] the test system is Mus musculus. The experiment in a line: The compound (7.5 mg/kg, ip) was tested for change in average weight of BDF2 mice bearing B16 melanoma. Type of test: functional. In short, it runs like this:
(§2)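 BD2F1 female mice, 19-21 g, carrying subcutaneous tumor brei (0.2 mL); compounds in DMSO given ip once daily × 5 starting day 3. Average body weight change (g) taken on day 14. Five mice per dose; untreated and DMSO-vehicle controls.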

Test [11] relates to Mus musculus. The experiment in a line: The compound (7.5 mg/kg, ip) was tested for change in average weight of BDF2 mice bearing Lewis lung carcinoma. It counts as functional. In short, it runs like this: as §2
For test [12], the species on record is Mus musculus. As to the kind of experiment: Average tumor volume of the B-16 melanoma. Type of test: functional. In short, it runs like this:
(§3)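 BD2F1 female mice, 19-21 g, given subcutaneous 0.2 mL solid tumor brei; dosed ip in DMSO daily for 5 days from day 3 (AHMA 7.5-10 mg/kg, VP-16 10, m-AMSA 5 mg/kg). Tumor volume on day 14 as length × width × width/2 (mm3), expressed as T/C versus untreated. Five mice per dose; DMSO-only group included; two experiments.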

For test [13], the species on record is Mus musculus. The experiment in a line: Average tumor volume of the E0771 mammary adenocarcinoma,. It counts as functional. In short, it runs like this: as §3
For test [14], the species on record is Mus musculus. The experiment in a line: Average tumor volume of the Lewis lung carcinoma. Type of test: functional. In short, it runs like this: as §3
Test [15] deals with Mus musculus. As to the kind of experiment: The compound (7.5 mg/kg, ip) was tested for change in average weight of BDF2 mice bearing E0771 mammary adenocarcinoma. It counts as functional. In short, it runs like this: as §2
For test [16], the system named is Mus musculus. As to the kind of experiment: The compound (10 mg/kg, ip) was tested for change in average weight of BDF2 mice bearing B16 melanoma.
The test system of test [17] is Mus musculus. As to the kind of experiment: The compound ( ip) was tested for change in average weight of BDF2 mice bearing E0771 mammary adenocarcinoma.
Test [18] deals with Mus musculus. The experiment in a line: The compound (10 mg/kg, ip) was tested for change in average weight of BDF2 mice bearing Lewis lung carcinoma.

Values joined by “and” are separate entries in the source; they are usually repeats but may differ in a detail not shown here. Equal entries are not always repeated. Where only a bound is given, the exact number is not on record here.

What is called IC50 is the midpoint of a concentration-inhibition curve. A low value points to higher potency. For the compound `COc1ccc2c(Sc3ccc(COC(=O)NC(C)C)cc3)c3ccccc3nc2c1`, the IC50 in [1] is above 100000 nM; in [2], 1550 nM.
In the case of `O=C(O)CCC(=O)Nc1cc(COC(=O)CCC(=O)O)cc(Nc2c3ccccc3nc3ccccc23)c1`, the IC50 in [1] was above 100000 nM; in test [2], 4300 nM; in [3], 990 nM; in [4], 1830 nM.
As for `COc1ccc2c(Oc3ccc(COC(=O)NC(C)C)cc3)c3ccccc3nc2c1`, the IC50 in test [1] was above 100000 nM; in test [2], 420 nM.
Taken in the same sequence, the figures for `OCc1ccc(Oc2c3ccccc3nc3ccccc23)cc1` were above 100000 nM and 12800 nM.
For `CC(C)NC(=O)OCc1ccc(Sc2c3ccccc3nc3ccccc23)cc1` the same measures were 50000 nM and 2830 nM.
Taken in the same sequence, the figures for `CNC(=O)OCc1ccc(Sc2c3ccccc3nc3cc(OC)ccc23)cc1` were above 100000 nM and 2710 nM.
Take `CC(=O)CCC(=O)Nc1cc(COC(=O)CCC(C)=O)cc(Nc2c3ccccc3nc3ccccc23)c1`: the IC50 in [1] was below 1000 nM; in [2], 15 nM; in test [3] it was 98 nM; in [4] it was 97 nM.
As to `CNC(=O)OCc1ccc(Oc2c3ccccc3nc3ccccc23)cc1`, the values for the IC50 in test [1] and in test [2] were 20000 nM and 680 nM, respectively.
As to `CNC(=O)OCc1ccc(Sc2c3ccccc3nc3ccccc23)cc1`, the IC50 in test [1] was 20000 nM; in [2] it was 1960 nM.
For `OCc1ccc(Sc2c3ccccc3nc3ccccc23)cc1` the same measures were above 100000 nM and 3330 nM.
As for `COc1ccc2c(Sc3ccc(CO)cc3)c3ccccc3nc2c1`, the figures for the IC50 in test [1] and in test [2] were 50000 nM and 1830 nM, respectively.
Taken in the same sequence, the figures for `CC(C)NC(=O)OCc1ccc(Oc2c3ccccc3nc3ccccc23)cc1` were 20000 nM and 1490 nM.
Taken in the same sequence, the figures for `CNC(=O)OCc1ccc(Oc2c3ccccc3nc3cc(OC)ccc23)cc1` were 50000 nM and 950 nM.
For the compound `Nc1cc(CO)cc(Nc2c3ccccc3nc3ccccc23)c1`, the IC50 in test [5] came out at 3790 nM; in [6], 263 nM; in [7], 5 nM; in test [8] it was 54 nM; in test [1] it was 1000 nM; in [3], 16 nM. The half-maximal inhibitory concentration (IC50) came out at 30 nM in [4] and 1600 nM in [9].
In the case of `COc1ccc2c(Oc3ccc(CO)cc3)c3ccccc3nc2c1`, the values for the IC50 in test [1] and in test [2] were 20000 nM and 1040 nM, respectively.
Consider `O=C(O)CCC(=O)Nc1cc(CO)cc(Nc2c3ccccc3nc3ccccc23)c1`, for which the IC50 is 20000 nM in test [1], 5000 nM in [2], 330 nM in [3] and 1070 nM in [4].
`CC(=O)OCc1cc(N)cc(Nc2c3ccccc3nc3ccccc23)c1`: the concentration for half-maximal inhibition (IC50) is 28 nM in [2] and 34 nM in test [3].
As for `CC(=O)Nc1cc(CO)cc(Nc2c3ccccc3nc3ccccc23)c1`, the IC50 in test [2] was 18 nM; in test [3] it was 28 nM.
As for `CC(=O)CCC(=O)Nc1cc(CO)cc(Nc2c3ccccc3nc3ccccc23)c1`, the IC50 is below 1000 nM in test [1], 25 nM in test [2], 45 nM in test [3] and 70 nM in test [4].
In [2], `Cl.Nc1cc(CO)cc(Nc2c3ccccc3nc3ccccc23)c1` registered an IC50 of 25 nM. For the same compound, the AWC in [10] was -0.3 g; in [11], 0.1 g; in test [15] it was 0.6 g; in test [16], -1.9 g; in [17] it was 0.6 g; in [18] it was -0.4 g. In addition, the T/C in test [12] is 0.23 and 0.18; in test [13], 0.13 and 0.14; in test [14] it was 0.55 and 0.23.
